The RNAGym collection of RNA variant scans (doi:10.1126/science.aae0568)
Variants at the floor of the assay were thinned out.

B1: tRNA (parent)
chain: GUUCCGUUGGCGUAAUGGUAACGCGUCUCCCUCCUAAGGAGAAGACUGCGGGUUCGAGUCCCGUACGGAACG

Variants of: B1
Experiment: yeast fitness relative to wild type (ratio to wild type); higher = fitter; tRNA-Arg(CCU), competitive growth, 37 C, YPD
In short: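 Changes in genotype frequencies gave Darwinian fitness relative to wild type. Frequencies were read by 100-nucleotide paired-end sequencing of gene amplicons before and after pooled Saccharomyces cerevisiae strains, carrying tRNA-Arg(CCU) gene variants at the native locus, were competed in YPD at 37°C for 24 hours in six replicates. A genotype was kept only with ≥ 100 starting reads, and estimates < 0.5 were set to 0.5.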

Row | Variant | yeast fitness
1 | C33U C49A G58C A69U | 0.52
2 | C33U A42C C62A | ≤ 0.5
3 | U32G C34A A40C C60U | ≤ 0.5
4 | C33A G48C A69G | 0.684
5 | C33U A37U C61U | ≤ 0.5
6 | U32G C33U A37G | ≤ 0.5
7 | U32G A37U | 0.55
8 | C33G G41C C61G A65U | ≤ 0.5
9 | C33U A36C A70G | ≤ 0.5
10 | C33G A43C C62A G67C | 0.743
11 | C33G G51A U53A G56A G67C | ≤ 0.5
12 | C33A U64A A70C | ≤ 0.5
13 | C33U A45C C49U | 0.652
14 | U32G C55G | ≤ 0.5
15 | C33U A42G U59A | ≤ 0.5
16 | C33U A42G U59G | 0.504
17 | C33A C55G A69C | ≤ 0.5
18 | C33U A43G | 0.672
19 | C33A G50U | 0.524
20 | C33G G39C C55U | 0.515
21 | C33A G51A | 0.659
22 | C33G U47A C61U A69U | 0.573
23 | C33U A42C C55G G68C | ≤ 0.5
24 | C33A G58C U64G | 0.564

Row | Variant | yeast fitness
25 | C33G C46A | 0.71
26 | C33U A40C C60G | ≤ 0.5
27 | C33U A57U U59C | 0.601
28 | C33A A36U G41A G48A | ≤ 0.5
29 | C33A G38C G50A | ≤ 0.5
30 | C33U G39A A69C | ≤ 0.5
31 | C33G C49A | 0.628
32 | C33G A40U G48C C60G | ≤ 0.5
33 | C33A A57U C66U | 0.555
34 | C33U A43C C46G | ≤ 0.5
35 | C33U A43U G44A C49G G50C C61U C66U | ≤ 0.5
36 | C33U A42C A65G | 0.58
37 | C33A U35C C60A | ≤ 0.5
38 | U32G A37C A57C G63A | ≤ 0.5
39 | C33A G38C A43G U53C | 0.547
40 | C33G G51A C55A | ≤ 0.5
41 | C33G G52C C61U U64C | ≤ 0.5
42 | C33G C61U C62G C66U | ≤ 0.5
43 | C33G G41C G56C G58A U59C G63C A65U | ≤ 0.5
44 | C33A C46A G67A | ≤ 0.5
45 | C33A G44A U64G | ≤ 0.5
46 | C33U A65G | 0.665
47 | C33A A36U C66U | ≤ 0.5
48 | U32G A70C | 0.787

Row | Variant | yeast fitness
49 | U32G A70G | 0.628
50 | C33G C61U G67A | 0.649
51 | C33U G41C C55A A69C | ≤ 0.5
52 | C33U C34A A36G A42U | 0.73
53 | C33A C49U C62G | 0.735
54 | C33G A36G G51C U64A C66U A69C | ≤ 0.5
55 | C33U A43G A70U | 0.637
56 | C33G C34U G38C | ≤ 0.5
57 | C33G A42G G52A C62A A69U A70U | ≤ 0.5
58 | C33A C46A G58A A70G | ≤ 0.5
59 | U32G U35G A36C | ≤ 0.5
60 | C33U C46A | 0.821
61 | C33U C46U | 0.708
62 | C33A C49A C60A | 0.714
63 | C33G A57U | ≤ 0.5
64 | C33G A57C | ≤ 0.5
65 | U32G G58C A65U | ≤ 0.5
66 | C33G C46U C60U | ≤ 0.5
67 | U32G U35G A36C U54C | ≤ 0.5
68 | U32G A45C G56A C66U | ≤ 0.5
69 | C33U C34G C62A | ≤ 0.5
70 | C33U A43C G48A G63C | ≤ 0.5
71 | C33G A40G G51C C61U A65U | 0.667
72 | C33A A43G A45C | ≤ 0.5

Row | Variant | yeast fitness
73 | C33G G68A | 0.671
74 | C33G G68C | 0.558
75 | C33A U35A G68C | ≤ 0.5
76 | C33A A42G | 0.583
77 | C33U G41C A45C | 0.621
78 | C33A C55G C66U | ≤ 0.5
79 | C33G C62G | 0.597
80 | C33U G41C G68C A69U | ≤ 0.5
81 | C33A A37C G63A | ≤ 0.5
82 | C33U C34A A36G A42U C49U | 0.571
83 | U32G G67U | 0.547
84 | U32G G67A | 0.643
85 | C33G A42C G67A | ≤ 0.5
86 | C33U A45C U64G | ≤ 0.5
87 | C33G U35C G39A | ≤ 0.5
88 | C33U A37G C49U A57U | ≤ 0.5
89 | C33G A36U C49A | ≤ 0.5
90 | C33G A42G G44A U64C | ≤ 0.5
91 | C33G C34U | 0.563
92 | C33A C34U | ≤ 0.5
93 | C33G A42U C60G | ≤ 0.5
94 | C33G C66G | 0.604
95 | C33A G44A | 0.617
96 | C33A A36U A37G | ≤ 0.5

Row | Variant | yeast fitness
97 | C33A G38A A40C A43G G51C C61G | ≤ 0.5
98 | C33G G41C G56C G58A G63C A65U | 0.587
99 | C33U A42C C46A | ≤ 0.5
100 | C33G G48A C66G A70C | 0.524
101 | C33G A57U C62U | ≤ 0.5
102 | U32G C46A | 0.667
103 | U32G C46U | 0.562
104 | C33A A69G | 0.655
105 | C33U A65C C66U | 0.59
106 | C33G U59A C60G C61G | ≤ 0.5
107 | C33G G56C A70U | 0.727
108 | C33G A40G U59A | ≤ 0.5
109 | C33A U54C | 0.561
110 | C33A U54G | 0.518
111 | C33A G52A | ≤ 0.5
112 | C33U A37U C62U | ≤ 0.5
113 | U32G G63A | 0.557
114 | C33G G38A G41A | ≤ 0.5
115 | C33A C49G G67C | 0.548
116 | C33G A43C | 0.666
117 | C33G G52C C61U | 0.566
118 | C33G C34U G68A | 0.582
119 | C33U G44A A65G | 0.606
120 | C33G A69U | 0.764

Row | Variant | yeast fitness
121 | C33G A69C | 0.742
122 | U32G G38A | 0.586
123 | C33G A36C A57U | ≤ 0.5
124 | C33G U47G C66U | 0.56
125 | C33U C62U | 0.717
126 | C33A A42G U54C C62U | 0.637
127 | C33G A37C A45C | ≤ 0.5
128 | C33U A36G G39A G44A C55G U59C | ≤ 0.5
129 | C33G C34G U35C C46U | ≤ 0.5
130 | C33G G67A A69C | ≤ 0.5
131 | C33G G41C A43C G67C | ≤ 0.5
132 | C33U G38A G41U C46U | ≤ 0.5
133 | C33U A36G A45C A57U U59C | ≤ 0.5
134 | C33A A45G C49U A70U | ≤ 0.5
135 | C33U C49U G51C C55U | ≤ 0.5
136 | C33U A42U G68A A70G | 0.534
137 | C33U A40U | 0.616
138 | C33U A40C | 0.777
139 | C33G A36U | 0.589
140 | C33G A36C | ≤ 0.5
141 | C33A A36C | 0.526
142 | C33U A36G | 0.662
143 | C33G A43G G58A G67A A69U | 0.573
144 | C33A C49U G52A | ≤ 0.5

Row | Variant | yeast fitness
145 | C33U A43G U53C | ≤ 0.5
146 | C33G U47C G52C C61U | ≤ 0.5
147 | C33G G63C | ≤ 0.5
148 | U32C U64G | 0.754
149 | U32C U64C | 0.946
150 | U32G C49G C55A | 0.65
151 | C33G A36C C46A | ≤ 0.5
152 | C33U C49A G68C | ≤ 0.5
153 | C33A C49A | 0.597
154 | C33G G52A A65C | ≤ 0.5
155 | C33G C60U | ≤ 0.5
156 | U32G C33G A65U | ≤ 0.5
157 | C33A G52A A65U | ≤ 0.5
158 | C33A G44A G68U | ≤ 0.5
159 | C33G G38C C55A A65U | 0.665
160 | C33U C49U A69U | 0.564
161 | U32G A36U A45G | ≤ 0.5
162 | C33G U47C C62A | 0.601
163 | C33G C34U C55U A65U G68C | ≤ 0.5
164 | U32G A43C | 0.694
165 | U32G A69U | 0.711
166 | C33A U35A U64C G68C | ≤ 0.5
167 | C33U A36U G51C A69U | 0.551
